Bioassay records: PubChem, several laboratories
SENP8 block-1: human SENP8 protease inhibitors, primary screen, biochemical, fluorescence, Nedd8 protein substrate, uHTS. Sentrin-specific protease 8 (Homo sapiens), Q96LD8. recombinant SENP8. AID 602440, 2012. inhibition, % at 20 µM. actives 0.64% (n = 360,000); in the data active means inhibition mostly above about 40%, no sharp cut-off; inactive means mostly below about 27%
Target sequence (Q96LD8 whole entry, looked up): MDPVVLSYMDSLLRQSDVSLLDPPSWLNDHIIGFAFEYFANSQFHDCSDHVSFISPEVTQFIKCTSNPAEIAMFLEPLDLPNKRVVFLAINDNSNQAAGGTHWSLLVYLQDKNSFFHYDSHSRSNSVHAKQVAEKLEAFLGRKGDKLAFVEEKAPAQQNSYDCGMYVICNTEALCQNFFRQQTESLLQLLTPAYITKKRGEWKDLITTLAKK
SENP7 inh: SENP7 protease inhibitors, primary screen, biochemical, luminescence, uHTS; actives 1.5% (n = 330,000); inhibition, % at 5 µM; Sentrin-specific protease 7 (Homo sapiens), Q9BQF6; recombinant SENP7, Z-RLRGG-aminoluciferin luminescence, 40 min;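 active means inhibition above about 50% at the single test dose, limit read from the data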
Target sequence (Q9BQF6 706-1050 limits assumed): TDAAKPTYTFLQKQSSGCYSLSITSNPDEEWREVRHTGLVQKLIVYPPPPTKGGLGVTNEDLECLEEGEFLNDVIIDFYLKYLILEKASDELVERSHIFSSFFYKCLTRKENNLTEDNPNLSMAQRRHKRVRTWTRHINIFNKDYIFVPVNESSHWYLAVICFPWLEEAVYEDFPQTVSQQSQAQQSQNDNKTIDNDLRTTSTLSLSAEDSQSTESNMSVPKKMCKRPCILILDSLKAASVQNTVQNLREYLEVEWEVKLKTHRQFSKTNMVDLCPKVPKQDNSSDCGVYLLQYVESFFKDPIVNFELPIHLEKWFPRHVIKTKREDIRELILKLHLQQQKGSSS
SENP8 block-2: SENP8 protease inhibitors, primary screen, biochemical, luminescence; inhibition, % at 10 µM; purified SENP8, Z-RLRGG-aminoluciferin cleavage; AID 2540, 2010; actives 1.2% (n = 330,000); in the data active means inhibition above about 50%
UCH37 DUB inh: inhibitors of human UCH37 deubiquitinase, primary screen, biochemical, Ub-AMC cleavage, fluorescence | actives 0.33% (n = 330,000) | Ubiquitin carboxyl-terminal hydrolase isozyme L5 (Homo sapiens), Q9Y5K5 | purified proteasome/UCH37 | inhibition, % (concentration not given with the values);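 active means mean inhibition over replicate wells above about 20%, limit read from the data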
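system = Proteasome-associated human UCH37 deubiquitinase | amount = 0.15 nM proteasome as dispensed | medium = pH 7.4 Tris-HCl (50 mM) with ovalbumin, ATP-MgCl2, DTT | incubation = 30 min preincubation with enzyme, 25 min cleavage at room temperature | detection = AMC fluorescence 355/460 nm | read-out basis = percent inhibition | controls = no-proteasome and no-compound wells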
SENP1 inh: human SENP1 catalytic domain inhibitors, primary screen, biochemical, FRET, uHTS. recombinant SENP1 catalytic domain, CyPet-SUMO1-YPet FRET cleavage. actives 0.21% (n = 360,000). Sentrin-specific protease 1 (Homo sapiens), Q9P0U3. inhibition, % at 10 µM;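 active means inhibition at least 30% at 10 µM, raw YFP signal under a set limit, fluorescence ratio 0.5 to 1.5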
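Controls: no-enzyme wells low, DMSO-plus-enzyme wells high control. Test system: human recombinant His6-tagged SENP1 catalytic domain enzyme. Reagent: SFCypet-SUMO1-SFYpet FRET protein substrate, 25 nM final. Doses: one dose per compound, 10 µM, 0.5% DMSO. Detection: FRET, CFP and YFP emission. Timing: 50 min reaction at room temperature.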
SENP6 block: SENP6 protease inhibitors, primary screen, biochemical, luminescence, uHTS; Sentrin-specific protease 6 (Homo sapiens), Q9GZR1; Recombinant SENP6 catalytic domain, aminoluciferin luminescence; inhibition, % at 10 µM; actives 1.8% (n = 330,000); AID 2599, 2010;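 active means inhibition above about 50% at the single tested dose, limit read from the data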
SENP8 confirm: SENP8 protease inhibitors, retest, confirmation, biochemical, luminescence, single concentration. AID 488912, 2010. Recombinant SENP8, Z-RLRGG-aminoluciferin luminescence, 60 min. inhibition, % at 12.5 µM. actives 40% (n = 6,200). shares compounds with SENP7 inh;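 active means mean inhibition across replicates above about 50%, limit read from the data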
SENP6 confirm: SENP6 protease inhibitors, confirmation, biochemical, luminescence, single concentration | inhibition, % at 12.5 µM | shares compounds with SENP7 inh | actives 58% (n = 6,200) | AID 488915, 2010 | recombinant SENP6, Z-RLRGG-aminoluciferin luminescence
SENP7 conf: SENP7 protease inhibitors, retest, confirmation, biochemical, luminescence, single concentration. actives 69% (n = 6,200). AID 488917, 2010. shares compounds with SENP7 inh. recombinant SENP7, Z-RLRGG-aminoluciferin luminescence, 40 min. inhibition, % at 12.5 µM
Casp3 SENP sel: caspase-3 protease inhibitors, confirmation, selectivity assay for SENP inhibitor project, biochemical, single concentration; shares compounds with SENP7 inh; purified caspase-3, Z-DEVD-aminoluciferin luminescence, 60 min; inhibition, % at 12.5 µM; actives 60% (n = 6,200); AID 488918, 2010;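 active means mean inhibition above about 50%, limit read from the data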
Target sequence (P42574 28-227 limits assumed): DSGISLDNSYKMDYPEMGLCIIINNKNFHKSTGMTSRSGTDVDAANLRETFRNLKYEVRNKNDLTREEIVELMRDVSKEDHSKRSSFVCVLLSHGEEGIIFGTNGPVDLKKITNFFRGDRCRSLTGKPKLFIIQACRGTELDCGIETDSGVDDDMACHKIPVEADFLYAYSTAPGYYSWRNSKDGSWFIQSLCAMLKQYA
SENP luc ctr: luminescence interference (SENP counter-screen); shares compounds with SENP7 inh; Pre-incubated SENP8/Z-RLRGG-aminoluciferin, luciferase luminescence interference; inhibition, % at 12.5 µM; actives 39% (n = 6,200); AID 488919;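 active means mean inhibition above about 50% when retested at one dose, limit read from the data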
Of the large screens only hits and unclear results are named; the others gave an inactive call (follow-up assays come after a bar, where shown). Only some compounds are listed: those with a hit (about 2.6% of all), similar ones and a draw of the others.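 How the source made its calls, unless noted: active means mean inhibition above about 50% in the one-dose retest (limit read from the data); inactive means the rest.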

Brc1ccccc1-c1nnc(-c2cccnc2)o1	none
Cc1ccc2nc(NC(=O)COC(=O)c3ccncc3)sc2c1	none
O=C(c1ccc2c3n(nc2c1)-c1ccc(Cl)cc1CO3)N1CCCCC1	SENP7 inh 84, SENP8 block-2 86, SENP6 block 87 | SENP8 confirm 84 | SENP6 confirm 94 | SENP7 conf 100 | Casp3 SENP sel 94 | SENP luc ctr inactive
O=C(/C=C/c1ccccc1)n1cnnc1SC/C=C/c1ccccc1	SENP6 block 59 | SENP8 confirm inactive | SENP6 confirm inactive | SENP7 conf 68 | Casp3 SENP sel inactive | SENP luc ctr inactive
CCCCCN1C=CC(=C2C(=O)c3ccccc3C2=O)C=C1	SENP7 inh 96.7, SENP8 block-2 95.8, SENP6 block 96.0 | SENP8 confirm 94.5 | SENP6 confirm 95.9 | SENP7 conf 100.1 | Casp3 SENP sel 95.7 | SENP luc ctr inactive
CCN1CC2([N+](=O)[O-])C=CC(=O)C([N+](=O)[O-])(C1)C2CC(=O)c1ccccc1 (centres undefined)	none
COc1ccc(S(=O)(=O)Oc2cccc(C=N/N=C3/NC(=O)C(CC(=O)O)S3)c2)cc1 (centres undefined)	none (no result: SENP8 block-1, SENP7 inh, SENP8 block-2, SENP1 inh, SENP6 block)
Cc1csc(NC(=O)c2ccc(Br)s2)n1	SENP6 block 55 | SENP8 confirm inactive | SENP6 confirm inactive | SENP7 conf 77 | Casp3 SENP sel inactive | SENP luc ctr inactive
CCOC(=O)c1c(C)[nH]c(C(=O)Nc2ccc3c(c2)OCO3)c1C	SENP7 inh 83.7, SENP8 block-2 59.5 (no result: SENP8 block-1, SENP1 inh) | SENP8 confirm inactive | SENP6 confirm 80.5 | SENP7 conf 96.5 | Casp3 SENP sel 79.4 | SENP luc ctr inactive
COc1cccc(-c2noc(-c3cccnc3)n2)c1	SENP7 inh 79, SENP8 block-2 58, SENP6 block 81 | SENP8 confirm inactive | SENP6 confirm 68 | SENP7 conf 91 | Casp3 SENP sel 84 | SENP luc ctr 52
CSC(=NNC(N)=O)c1ccccc1	none (no result: SENP8 block-1, SENP7 inh, SENP8 block-2, SENP1 inh, SENP6 block)
Cc1ccc2nc(SCC(=O)N3c4ccccc4CC3C)c(C)cc2c1 (centres undefined)	none
CC(=NNC(=O)C(=O)NN=C(C)c1ccccc1)c1ccccc1	none (no result: SENP8 block-1, SENP7 inh, SENP8 block-2, SENP1 inh, SENP6 block)
COc1ccc(-c2nc(-c3ccc(C(=O)O)cc3)no2)cc1	SENP7 inh 95, SENP8 block-2 97, SENP6 block 98 | SENP8 confirm 98 | SENP6 confirm 98 | SENP7 conf 102 | Casp3 SENP sel 86 | SENP luc ctr 97
CCOC(=O)c1c(C)[nH]c(N=Nc2ccc(C)cc2)c1C	SENP6 block 53 | SENP8 confirm inactive | SENP6 confirm inactive | SENP7 conf inactive | Casp3 SENP sel inactive | SENP luc ctr inactive
Cc1cc(C(=O)Nc2ccc3c(c2)OCCO3)ccc1[N+](=O)[O-]	SENP7 inh 91.8, SENP8 block-2 77.0, SENP6 block 84.3 | SENP8 confirm inactive | SENP6 confirm 56.7 | SENP7 conf 94.4 | Casp3 SENP sel 81.4 | SENP luc ctr inactive
CCOC(=O)c1cc(-c2ccccc2)sc1NC(=O)c1ccc(OC)c(OC)c1	none
Cc1onc(-c2c(Cl)cccc2Cl)c1C(=O)ON=C(C#N)c1ccccc1	none (no result: SENP8 block-1, SENP7 inh, SENP8 block-2, SENP1 inh, SENP6 block)
O=[N+]([O-])c1ccc(-c2ccc(C=Nc3cccc4ccccc34)o2)cc1	SENP7 inh 52, SENP6 block 83 | SENP8 confirm inactive | SENP6 confirm inactive | SENP7 conf inactive | Casp3 SENP sel inactive | SENP luc ctr inactive
COc1ccc(-c2cn(Cc3ccc(C(N)=O)cc3)c(-c3ccncc3)n2)cc1	SENP7 inh 68, SENP8 block-2 61, SENP6 block 72 | SENP8 confirm 71 | SENP6 confirm 69 | SENP7 conf 91 | Casp3 SENP sel 76 | SENP luc ctr 54
CCOc1ccc(OCc2cccc(C(=O)N3CCCC3)c2)cc1	none
CCOC(=O)c1csc(NN=C2CCc3ccccc32)n1	none (no result: SENP8 block-1, SENP7 inh, SENP8 block-2, SENP1 inh, SENP6 block)
CCOC(=O)c1cn2nc(N3CCCC3)ccc2n1	none
COc1cc(/C=C2\C(=O)NN(c3ccc(C)cc3)C2=O)cc([N+](=O)[O-])c1O	none
O=C(O)c1cccc(COc2ccc(CO)cc2Cl)c1	SENP7 inh 100, SENP8 block-2 96, SENP6 block 97 | SENP8 confirm 98 | SENP6 confirm 100 | SENP7 conf 104 | Casp3 SENP sel 98 | SENP luc ctr 99
CCN(CC)c1ccc(/C=C(\C#N)c2ccccn2)cc1	SENP7 inh 87.8, SENP8 block-2 88.0, SENP6 block 83.7 (no result: UCH37 DUB inh)
CCOc1ccc(-c2csc(NC(=O)c3ccco3)n2)cc1	none
Cc1ccc(-c2nnc(-c3ccc4c(c3)OCO4)o2)cc1	SENP7 inh 83 | SENP8 confirm inactive | SENP6 confirm inactive | SENP7 conf inactive | Casp3 SENP sel inactive | SENP luc ctr inactive
CCOC(=O)Cc1nc2ccccc2[nH]1	none
COC(=O)C1=CN(Cc2ccc(OC)cc2)C=C(C(=O)OC)C1c1cccs1	none
CN(C1=C(NC(=O)c2ccccc2)C(=O)c2ccccc2C1=O)C1CCS(=O)(=O)C1 (centres undefined)	SENP8 block-1 64, SENP7 inh 53, SENP8 block-2 60, UCH37 DUB inh 49, SENP6 block 95 | SENP8 confirm 70 | SENP6 confirm 87 | SENP7 conf 57 | Casp3 SENP sel 75 | SENP luc ctr inactive
Cc1ccc(Cl)c(N/C=C/C(=O)c2ccccc2)c1	SENP7 inh 70.7, SENP6 block 77.2 | SENP8 confirm inactive | SENP6 confirm 59.8 | SENP7 conf 78.7 | Casp3 SENP sel 50.4 | SENP luc ctr inactive
